The record followed here is ChEMBL document CHEMBL1799938, “Synthesis and identification of new 4-arylidene curcumin analogues as potential anticancer agents targeting nuclear factor-κB signaling pathway” (J Med Chem, 2010).

SMILES strings stand for the structures. Calls of active or inactive are those of the source. No cut-off for these calls is given here.

Experiment [1] concerns A549. As to the kind of experiment: Anticlonogenic activity against human A549 cells assessed as inhibition of colony formation of cells treated at 4 uM with test compound after cell plating and every 3 days thereafter and measured on day 9 after colonies formed by SRB assay. The experiment is classed as functional, cell-based. In a few lines:
(§1)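 A549 cells plated at 200 cells/well, incubated overnight, then exposed to compound or DMSO vehicle; medium and compound renewed every 3 days. On day 9, colonies fixed with 10% TCA for 30 min at 4°C, water-washed, SRB-stained and rinsed with 1% acetic acid. Plates scanned, colonies counted and normalized to DMSO control.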

Experiment [2] in a line: Inhibition of TNF-alpha-induced NFkappaB nuclear translocation in human A549 cells preincubated for 30 mins before TNFalpha challenge and measured 30 post TNFalpha challenge by fluorescence method. The experiment is classed as cell-based.
For experiment [3], the system named is A549. The experiment in a line: Growth inhibition of human A549 cells after 48 hrs by sulforhodamine B assay. The experiment is classed as functional. Particulars: A549, 48 h.
The subject of the next experiment is NCI-H157. The experiment in a line: Growth inhibition of human NCI-H157 cells after 72 hrs by alamar blue method. The experiment is classed as functional. Particulars: NCI-H157, 72 h. In a few lines:
(§2)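 Cells kept in RPMI with 10% FBS and penicillin/streptomycin at 37°C, 5% CO2. Plated in 384-well format, dosed the next day, then incubated 72 hr before Alamar Blue read-out. GI50 is the concentration lowering viability by 50% versus solvent-vehicle control cells at the end of incubation.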

In experiment [4] the test system is A549. The experiment in a line: Growth inhibition of human A549 cells after 72 hrs by alamar blue method. It is filed as functional. The conditions noted are these: A549, 72 h. In a few lines:
as §2

The next experiment concerns NCI-H460. As to the kind of experiment: Growth inhibition of human H460 cells after 72 hrs by alamar blue method. The experiment is classed as functional. Particulars: NCI-H460, 72 h. In a few lines: as §2
Experiment [5] is described as follows: Growth inhibition of human NCI-H1944 cells after 72 hrs by alamar blue method. The experiment is classed as functional. Particulars: NCI-H1944, 72 h. In a few lines:
as §2

Experiment [6] deals with T1, Inhibitor of NF-kappa-B kinase (IKK) (Homo sapiens, UniProt O14920+O15111+Q9Y6K9). The experiment in a line: Inhibition of IKK in human A549 cells assessed as inhibition of TNF-alpha-induced IkappaB degradation at 0.5 to 25 uM preincubated for 4 hrs before TNFalpha challenge measured after 20 mins by Western blot analysis. It is filed as cell-based. In a few lines:
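A549 cells pretreated with compounds at indicated doses, then TNFα (10 ng/ml) added for a further 20 min. Cells lysed in NP-40 buffer (1.0% NP-40, 10 mM Hepes pH 7.4, 150 mM NaCl, phosphatase and protease inhibitors). Equal lysate volumes run on 12.5% SDS-PAGE, transferred to nitrocellulose, milk-blocked, and total IκB detected by Western blot.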

For experiment [7], the target named is T1, Inhibitor of NF-kappa-B kinase (IKK). The experiment in a line: Inhibition of IKK in human A549 cells assessed as inhibition of TNF-alpha-induced IkappaB phosphorylation preincubated for 30 mins before TNFalpha challenge. The experiment is classed as cell-based. In a few lines:
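A549 cells pretreated 30 min with compounds before TNFα (10 ng/ml). Whole-cell NP-40 lysates prepared 7 min after TNFα, run on 12.5% SDS-PAGE and Western blotted with anti-pS32 IκB antibody. Membrane then stripped and reprobed for total IκB.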

The subject of experiment [8] is A549. As to the kind of experiment: Anticlonogenic activity against human A549 cells assessed as inhibition of colony formation of cells treated at 0.4 uM with test compound after cell plating and every 3 days thereafter and measured on day 9 after colonies formed by SRB assay. It is filed as functional. In a few lines: as §1
The target of experiment [9] is T2, Inhibitor of nuclear factor kappa-B kinase subunit beta (Homo sapiens) (UniProt O14920).
T2 sequence (whole entry): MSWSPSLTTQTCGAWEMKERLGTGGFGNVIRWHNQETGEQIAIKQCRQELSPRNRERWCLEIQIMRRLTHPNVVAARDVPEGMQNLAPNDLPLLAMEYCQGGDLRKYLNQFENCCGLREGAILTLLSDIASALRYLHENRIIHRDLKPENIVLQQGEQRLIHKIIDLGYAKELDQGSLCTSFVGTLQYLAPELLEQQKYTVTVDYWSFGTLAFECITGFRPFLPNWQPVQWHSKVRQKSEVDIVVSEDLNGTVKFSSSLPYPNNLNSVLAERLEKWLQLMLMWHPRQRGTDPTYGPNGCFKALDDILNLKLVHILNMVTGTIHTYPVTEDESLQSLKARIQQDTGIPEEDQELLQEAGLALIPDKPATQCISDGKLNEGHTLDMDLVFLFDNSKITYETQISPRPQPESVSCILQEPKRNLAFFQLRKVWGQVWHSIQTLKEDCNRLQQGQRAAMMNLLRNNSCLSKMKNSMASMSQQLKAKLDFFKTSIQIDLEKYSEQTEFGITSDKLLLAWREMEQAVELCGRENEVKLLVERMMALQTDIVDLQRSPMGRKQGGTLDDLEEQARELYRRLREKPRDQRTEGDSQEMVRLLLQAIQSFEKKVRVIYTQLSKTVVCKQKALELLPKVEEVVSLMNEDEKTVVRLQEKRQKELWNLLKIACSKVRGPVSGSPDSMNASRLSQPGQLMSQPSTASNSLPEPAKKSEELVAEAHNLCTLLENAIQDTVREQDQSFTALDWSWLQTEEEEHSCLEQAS
The experiment in a line: Inhibition of recombinant IKK-beta assessed as inhibition of incorporation of [gamma32P] to GST-IkappaBalpha after 30 mins by scintillation counting. In a few lines:
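Activated recombinant IKKβ (40 ng) preincubated with compounds 30 min at room temperature in MOPS buffer pH 7.0. Reaction started with Mg-ATP mix (100 μM ATP, 15 mM MgCl2), 5 μg GST-IκBα and 0.5 μCi [γ-32P]ATP in 25 μl, run 30 min at 30°C. Stopped by boiling in SDS buffer, resolved by 12.5% SDS-PAGE, autoradiographed. Excised bands quantified by scintillation counting.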

T1 sequence (O15111 whole entry, one chain of several): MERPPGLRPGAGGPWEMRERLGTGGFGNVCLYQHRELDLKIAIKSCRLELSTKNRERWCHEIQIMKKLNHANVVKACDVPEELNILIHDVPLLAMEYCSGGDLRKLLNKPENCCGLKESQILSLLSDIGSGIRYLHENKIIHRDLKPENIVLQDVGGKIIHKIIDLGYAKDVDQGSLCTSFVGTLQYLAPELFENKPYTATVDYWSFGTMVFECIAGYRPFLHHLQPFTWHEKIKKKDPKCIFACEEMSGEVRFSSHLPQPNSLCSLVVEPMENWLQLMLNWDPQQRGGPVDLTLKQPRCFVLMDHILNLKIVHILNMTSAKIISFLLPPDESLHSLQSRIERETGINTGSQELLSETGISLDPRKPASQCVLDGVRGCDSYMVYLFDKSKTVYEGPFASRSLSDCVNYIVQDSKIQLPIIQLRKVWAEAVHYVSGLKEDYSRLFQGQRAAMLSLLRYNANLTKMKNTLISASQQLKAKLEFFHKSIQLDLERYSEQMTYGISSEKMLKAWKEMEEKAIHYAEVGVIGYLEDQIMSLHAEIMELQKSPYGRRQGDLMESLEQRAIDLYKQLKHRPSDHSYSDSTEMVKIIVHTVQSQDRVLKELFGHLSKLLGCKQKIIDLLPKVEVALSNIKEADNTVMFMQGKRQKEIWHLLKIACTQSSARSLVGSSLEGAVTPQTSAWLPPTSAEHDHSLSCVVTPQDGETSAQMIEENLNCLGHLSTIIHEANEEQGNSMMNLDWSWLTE
T1 sequence (Q9Y6K9 whole entry, one chain of several): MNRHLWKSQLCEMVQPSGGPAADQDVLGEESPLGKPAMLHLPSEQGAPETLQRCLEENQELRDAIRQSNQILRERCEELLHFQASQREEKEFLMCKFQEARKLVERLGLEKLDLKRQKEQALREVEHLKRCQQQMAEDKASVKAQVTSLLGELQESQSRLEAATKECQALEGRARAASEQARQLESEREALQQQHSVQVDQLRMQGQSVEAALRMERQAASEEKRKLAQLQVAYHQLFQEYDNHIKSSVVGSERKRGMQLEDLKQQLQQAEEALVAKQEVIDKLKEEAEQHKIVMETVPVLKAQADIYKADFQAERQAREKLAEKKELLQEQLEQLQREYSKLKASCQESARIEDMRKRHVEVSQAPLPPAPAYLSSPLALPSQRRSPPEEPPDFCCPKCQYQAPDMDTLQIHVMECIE

With `COc1cc(/C=C/C(=O)CC(=O)/C=C/c2ccc(O)c(OC)c2)ccc1O` [CURCUMIN], the outcome in the experiment with A549 [1] was Active. Half-maximal inhibition in experiment [2] (IC50) required 9.5 µM. The GI50 in the experiment on A549 [3] amounted to 15.2 µM; in the experiment on NCI-H157 it was 19.2 µM; with A549 [4], 9.44 µM; in the experiment with NCI-H460, 12.1 µM; in experiment [5], 16.2 µM.

As for `COc1cc(/C=C/C(=O)C(=Cc2cccc(OC)c2OC)C(=O)/C=C/c2ccc(O)c(OC)c2)ccc1O`, the inhibition entry in experiment [6] was “Active”. Besides, the IC50 worked out at 5 µM in experiment [7] and 1.7 µM in [2]. In addition, the inhibition at 0.4 µM with A549 [8] stood at 50%. Besides, the GI50 turned out to be 0.42 µM with A549 [3]; 0.53 µM in the experiment on NCI-H157; 0.93 µM in the experiment with A549 [4]; 0.3 µM in the experiment with NCI-H460; 0.33 µM in [5]. For the same compound, the inhibition entry in experiment [9] is “Dose-dependent effect”.
